Data: ChEMBL document CHEMBL5370587, “Fungal Anthraquinone Photoantimicrobials Challenge the Dogma of Cationic Photosensitizers” (J Nat Prod, 2023)

Legend:
[1] = tested on: Candida albicans; experiment: Antifungal activity against Candida albicans 501670 assessed as reduction in microbial growth preincubated for 60 mins under dark condition and measured after 20 to 24 hrs at room temperature by RPMI-1640 based dilution assay
[2] = tested on: T-24; experiment: Phototoxicity against human T24 cells assessed as reduction in cell growth preincubated with compound for 24 hrs followed by blue light irradiation at 468 nm for 7 mins 30 sec and measured after 48 hrs by SRB assay; type: functional, cell-based; conditions: T-24, light or radiation study
Outline: (§1)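 Cells (A549 2000, AGS 2500, T24 1500 per well) seeded in Opti-MEM with 2.4% FCS. After 24 h, treated with 25.0−0.3 μM (six levels). After another 24 h, medium was replaced and cells got blue light (468±27 nm, 9.3 J/cm²). Held 48 h at 37 °C, 5% CO2, then TCA-fixed and SRB-stained, read at 540 nm. EC50 from variable-slope fit with 95% CI.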

[3] = tested on: AGS; experiment: Phototoxicity against human AGS cells assessed as reduction in cell growth preincubated with compound for 24 hrs followed by blue light irradiation at 468 nm for 7 mins 30 sec and measured after 48 hrs by SRB assay; type: functional, cell-based; conditions: light or radiation study
Outline: as §1

[4] = tested on: A549; experiment: Phototoxicity against human A549 cells assessed as reduction in cell growth preincubated with compound for 24 hrs under dark condition and measured after 48 hrs by SRB assay; type: functional, cell-based; conditions: A549, light or radiation study
Outline: (§2)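 Dark control plate processed the same way: cells (A549 2000, AGS 2500, T24 1500 per well) in Opti-MEM with 2.4% FCS, dosed at 25.0−0.3 μM 24 h after seeding. Medium renewed after 24 h, then 48 h further at 37 °C, 5% CO2 without light. SRB read-out at 540 nm after TCA fixation. EC50 with 95% CI from variable-slope fit.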

[5] = tested on: Escherichia coli; experiment: Antibacterial activity against Escherichia coli DSM1103 assessed as reduction in microbial growth preincubated for 60 mins under dark condition followed by 428 nm light irradiation and measured after 20 to 24 hrs by muller hinton broth based dilution assay; type: functional; conditions: DSM1103, light or radiation study, time 21-25 hrs
Outline: (§3)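 PhotoMIC (modified EUCAST broth microdilution): 0.5 McFarland suspensions diluted 1:50 in Mueller-Hinton broth (bacteria, 2–8 × 10⁵ CFU/mL) or 1:10 in double-strength RPMI-1640 (yeast, 0.5–2.5 × 10⁵ CFU/mL); ≥10 concentrations, biological triplicates; 60 min dark preincubation, then 30 J/cm² irradiation or dark duplicate plate; 37 °C, 20–24 h; turbidity versus growth control, blanks subtracted.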

[6] = tested on: T-24; experiment: Phototoxicity against human T24 cells assessed as reduction in cell growth preincubated with compound for 24 hrs under dark condition and measured after 48 hrs by SRB assay; type: functional, cell-based; conditions: T-24, light or radiation study
Outline: as §2

[7] = tested on: T-24; experiment: Phototoxicity against human T24 cells assessed as reduction in cell growth preincubated with compound for 24 hrs followed by green light irradiation at 519 nm for 22 mins 23 sec and measured after 48 hrs by SRB assay; type: functional, cell-based; conditions: T-24, light or radiation study
Outline: (§4)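 Cells (A549 2000, AGS 2500, T24 1500 per well) seeded in Opti-MEM with 2.4% FCS and dosed 24 h later at six concentrations, 25.0−0.3 μM. After a further 24 h, fresh medium was added and cells got green light (519±33 nm, 30.0 J/cm²). Then 48 h at 37 °C, 5% CO2. Read-out by TCA fixation, SRB stain and absorbance at 540 nm. EC50 from Hill fit with 95% CI.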

[8] = tested on: AGS; experiment: Phototoxicity against human AGS cells assessed as reduction in cell growth preincubated with compound for 24 hrs followed by green light irradiation at 519 nm for 22 mins 23 sec and measured after 48 hrs by SRB assay; type: functional, cell-based; conditions: light or radiation study
Outline: as §4

[9] = tested on: Staphylococcus aureus; experiment: Antibacterial activity against Staphylococcus aureus DSM1104 assessed as reduction in microbial growth preincubated for 60 mins under dark condition followed by 530 nm light irradiation and measured after 20 to 24 hrs by muller hinton broth based dilution assay; type: functional; conditions: DSM1104, light or radiation study, time 21-25 hrs
Outline: as §3

[10] = tested on: Staphylococcus aureus; experiment: Antibacterial activity against Staphylococcus aureus DSM1104 assessed as reduction in microbial growth preincubated for 60 mins under dark condition and measured after 20 to 24 hrs at room temperature by muller hinton broth based dilution assay; type: functional; conditions: time 20-24 hrs
Outline: (§5)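 Bacteria grown overnight at 37 °C for 15−18 h in the dark, then set to 0.5 McFarland (read at 600 nm) and diluted 1:50 in Müller-Hinton broth to (2–8) × 10⁵ CFU/mL. Dark plate held at room temperature, then incubated at 37 °C. After 20−24 h, turbidity was read against the untreated growth control, with blanks subtracted. Compounds tested at ≥10 concentrations in biological triplicate.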

[11] = tested on: Staphylococcus aureus; experiment: Antibacterial activity against Staphylococcus aureus DSM1104 assessed as reduction in microbial growth preincubated for 60 mins under dark condition followed by 478 nm light irradiation and measured after 20 to 24 hrs by muller hinton broth based dilution assay; type: functional; conditions: DSM1104, light or radiation study, time 21-25 hrs
Outline: as §3

[12] = tested on: A549; experiment: Phototoxicity against human A549 cells assessed as reduction in cell growth preincubated with compound for 24 hrs followed by blue light irradiation at 468 nm for 7 mins 30 sec and measured after 48 hrs by SRB assay; type: functional, cell-based; conditions: A549, light or radiation study
Outline: as §1

[13] = tested on: A549; experiment: Phototoxicity against human A549 cells assessed as reduction in cell growth preincubated with compound for 24 hrs followed by green light irradiation at 519 nm for 22 mins 23 sec and measured after 48 hrs by SRB assay; type: functional, cell-based; conditions: A549, light or radiation study
Outline: as §4

[14] = tested on: Candida albicans; experiment: Antifungal activity against Candida albicans 501670 assessed as reduction in microbial growth preincubated for 60 mins under dark condition followed by 428 nm light irradiation and measured after 20 to 24 hrs by RPMI-1640 based dilution assay; conditions: Candida albicans, 501670, light or radiation study
[15] = tested on: Candida albicans; experiment: Antifungal activity against Candida albicans 501670 assessed as reduction in microbial growth preincubated for 60 mins under dark condition followed by 530 nm light irradiation and measured after 20 to 24 hrs by RPMI-1640 based dilution assay; conditions: Candida albicans, 501670, light or radiation study
[16] = tested on: AGS; experiment: Phototoxicity against human AGS cells assessed as reduction in cell growth preincubated with compound for 24 hrs under dark condition and measured after 48 hrs by SRB assay; type: functional, cell-based; conditions: light or radiation study
Outline: as §2

[17] = tested on: A549; experiment: Photo index, ratio of EC50 for human A549 cells killed in the absence of light to EC50 for human A549 cells killed after irradiation; type: functional
Outline: (§6)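 SRB assay: cells seeded in Opti-MEM with 2.4% FCS, treated 24 h later with 0.3–25.0 μM, medium replaced after 24 h. Duplicate plates were irradiated with blue light (468 nm, 9.3 J/cm²) or green light (519 nm, 30.0 J/cm²), or kept dark, then held 48 h at 37 °C, 5% CO₂. EC50 from Hill fit; photoindex = EC50 dark / EC50 irradiated.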

[18] = tested on: Candida albicans; experiment: Antifungal activity against Candida albicans 501670 assessed as reduction in microbial growth preincubated for 60 mins under dark condition followed by 478 nm light irradiation and measured after 20 to 24 hrs by RPMI-1640 based dilution assay; conditions: Candida albicans, 501670, light or radiation study
[19] = tested on: T-24; experiment: Photo index, ratio of EC50 for human T24 cells killed in the absence of light to EC50 for human T24 cells killed after irradiation; type: functional
Outline: as §6

[20] = tested on: Staphylococcus aureus; experiment: Antibacterial activity against Staphylococcus aureus DSM1104 assessed as reduction in microbial growth preincubated for 60 mins under dark condition followed by 428 nm light irradiation and measured after 20 to 24 hrs by muller hinton broth based dilution assay; type: functional; conditions: DSM1104, light or radiation study, time 21-25 hrs
Outline: as §3

[21] = tested on: Escherichia coli; experiment: Antibacterial activity against Escherichia coli DSM1103 assessed as reduction in microbial growth preincubated for 60 mins under dark condition and measured after 20 to 24 hrs at room temperature by muller hinton broth based dilution assay; type: functional; conditions: time 20-24 hrs
Outline: as §5

[22] = tested on: Staphylococcus aureus; experiment: Antibacterial activity against Staphylococcus aureus DSM1104 assessed as reduction in microbial growth preincubated for 60 mins under dark condition followed by 428 to 530 nm light irradiation and measured after 20 to 24 hrs by muller hinton broth based dilution assay; type: functional; conditions: DSM1104, light or radiation study, time 21-25 hrs
Outline: (§7)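 Bacterial inoculum set to 0.5 McFarland (600 nm) and diluted 1:50 in Müller-Hinton broth to (2–8) × 10⁵ CFU/mL. After 60 min dark preincubation the plate received H = 30 J/cm² from LED panels (468±27, 519±33, 478±22 or 523±33 nm). Incubated at 37 °C in the dark for 20−24 h. Turbidity read against growth control, blanks subtracted. ≥10 concentrations, biological triplicate.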

[23] = tested on: Escherichia coli; experiment: Antibacterial activity against Escherichia coli DSM1103 assessed as reduction in microbial growth preincubated for 60 mins under dark condition followed by 428 to 530 nm light irradiation and measured after 20 to 24 hrs by muller hinton broth based dilution assay; type: functional; conditions: DSM1103, light or radiation study, time 21-25 hrs
Outline: as §7

[24] = tested on: Candida albicans; experiment: Antifungal activity against Candida albicans 501670 assessed as reduction in microbial growth preincubated for 60 mins under dark condition followed by 428 to 530 nm light irradiation and measured after 20 to 24 hrs by muller hinton broth based dilution assay; type: functional; conditions: Candida albicans, 501670, light or radiation study; in the assay text read “RPMI-1640” for “muller hinton broth”; time 21-25 hrs
Outline: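 Yeast set to 0.5 McFarland (530 nm), diluted 1:10 in double-strength RPMI-1640 to (0.5−2.5) × 10⁵ CFU/mL. Irradiated at H = 30 J/cm² after 60 min dark preincubation, then kept dark at 37 °C for 20−24 h. Growth inhibition by turbidity versus growth control, blanks subtracted. ≥10 concentrations in biological triplicate.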

Compound: C[C@@H]1[C@H](O)[C@@H](C)/C=C/C=C/C=C/C=C/C=C/C=C/C=C/[C@H](O[C@@H]2O[C@H](C)[C@@H](O)[C@H](N)[C@@H]2O)C[C@@H]2O[C@](O)(C[C@@H](O)C[C@@H](O)[C@H](O)CC[C@@H](O)C[C@@H](O)CC(=O)O[C@H]1C)C[C@H](O)[C@H]2C(=O)O [AMPHOTERICIN B]
- MIC [1]: 0.22 µM

Compound: COc1c(O)c(O)c2c(c1O)C(=O)c1cc(C)cc(O)c1C2=O
- EC50 [2]: > 25 µM
- EC50 [3]: > 25 µM
- EC50 [4]: > 25 µM
- MIC [5]: > 79 µM
- EC50 [6]: 24.7 µM
- EC50 [7]: 11.6 µM
- EC50 [8]: > 25 µM
- MIC [9]: 2.37 µM
- MIC [10]: > 79 µM
- MIC [11]: 4.74 µM
- EC50 [12]: > 25 µM
- EC50 [13]: 16.2 µM
- MIC [14]: 39.5 µM
- MIC [15]: 39.5 µM
- EC50 [16]: > 25 µM
- Ratio EC50 [17]: >1.5
- MIC [18]: 19.7 µM
- Ratio EC50 [19]: 2.1
- MIC [1]: > 79 µM
- MIC [20]: 39.5 µM

Compound: Cc1cc(O[C@@H]2O[C@H](CO)[C@@H](O)[C@H](O)[C@H]2O)c2c(c1)C(=O)c1cc(O[C@@H]3O[C@H](CO)[C@@H](O)[C@H](O)[C@H]3O)cc(O)c1C2=O
- MIC [21]: > 84 µM
- MIC [22]: > 84 µM
- EC50 [2]: > 25 µM
- EC50 [3]: > 25 µM
- EC50 [4]: > 25 µM
- MIC [23]: > 84 µM
- EC50 [6]: > 25 µM
- MIC [24]: > 84 µM
- MIC [10]: > 84 µM
- EC50 [12]: > 25 µM
- EC50 [16]: > 25 µM
- MIC [1]: > 84 µM

Compound: CC[C@H]1OC(=O)[C@H](C)[C@@H](O[C@H]2C[C@@](C)(OC)[C@@H](O)[C@H](C)O2)[C@H](C)[C@@H](O[C@@H]2O[C@H](C)C[C@H](N(C)C)[C@H]2O)[C@](C)(O)C[C@@H](C)C(=O)[C@H](C)[C@@H](O)[C@]1(C)O [ERYTHROMYCIN]
- MIC [10]: 1.4 µM
